Source: PubChem
Exocytosis inh – LAMP-1 surface exposure blockers, TALL-104 cells – cell-based, flow cytometry, MLPCN library, primary screen; TALL-104 LAMP-1 surface exposure; cells stimulated with thapsigargin and PMA; inhibition, % at 10 µM; 0.66% of 360,000 active; AID 651702, 2012;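 active = inhibition above about 55%, limit read from the data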
UBC13 polyUb – UBC13 polyubiquitin chain formation inhibitors, primary screen, biochemical, TR-FRET, uHTS; Ubiquitin-conjugating enzyme E2 N (Homo sapiens), P61088; inhibition, % at 20 µM; 0.47% of 330,000 active; AID 485273, 2010; in the data active = inhibition above about 45%, passing the limit was not always enough
Apaf1 inhib – inhibitors of human Apaf-1 apoptosome, primary screen, biochemical, DEVD-Rh110 fluorescence, uHTS; Apoptotic protease-activating factor 1 (Homo sapiens), O14727; reconstituted apoptosome caspase-3 activity; inhibition, % at 20 µM; 0.71% of 330,000 active; active = inhibition of at least 40% at 20 µM
Target sequence (O14727 whole entry, looked up): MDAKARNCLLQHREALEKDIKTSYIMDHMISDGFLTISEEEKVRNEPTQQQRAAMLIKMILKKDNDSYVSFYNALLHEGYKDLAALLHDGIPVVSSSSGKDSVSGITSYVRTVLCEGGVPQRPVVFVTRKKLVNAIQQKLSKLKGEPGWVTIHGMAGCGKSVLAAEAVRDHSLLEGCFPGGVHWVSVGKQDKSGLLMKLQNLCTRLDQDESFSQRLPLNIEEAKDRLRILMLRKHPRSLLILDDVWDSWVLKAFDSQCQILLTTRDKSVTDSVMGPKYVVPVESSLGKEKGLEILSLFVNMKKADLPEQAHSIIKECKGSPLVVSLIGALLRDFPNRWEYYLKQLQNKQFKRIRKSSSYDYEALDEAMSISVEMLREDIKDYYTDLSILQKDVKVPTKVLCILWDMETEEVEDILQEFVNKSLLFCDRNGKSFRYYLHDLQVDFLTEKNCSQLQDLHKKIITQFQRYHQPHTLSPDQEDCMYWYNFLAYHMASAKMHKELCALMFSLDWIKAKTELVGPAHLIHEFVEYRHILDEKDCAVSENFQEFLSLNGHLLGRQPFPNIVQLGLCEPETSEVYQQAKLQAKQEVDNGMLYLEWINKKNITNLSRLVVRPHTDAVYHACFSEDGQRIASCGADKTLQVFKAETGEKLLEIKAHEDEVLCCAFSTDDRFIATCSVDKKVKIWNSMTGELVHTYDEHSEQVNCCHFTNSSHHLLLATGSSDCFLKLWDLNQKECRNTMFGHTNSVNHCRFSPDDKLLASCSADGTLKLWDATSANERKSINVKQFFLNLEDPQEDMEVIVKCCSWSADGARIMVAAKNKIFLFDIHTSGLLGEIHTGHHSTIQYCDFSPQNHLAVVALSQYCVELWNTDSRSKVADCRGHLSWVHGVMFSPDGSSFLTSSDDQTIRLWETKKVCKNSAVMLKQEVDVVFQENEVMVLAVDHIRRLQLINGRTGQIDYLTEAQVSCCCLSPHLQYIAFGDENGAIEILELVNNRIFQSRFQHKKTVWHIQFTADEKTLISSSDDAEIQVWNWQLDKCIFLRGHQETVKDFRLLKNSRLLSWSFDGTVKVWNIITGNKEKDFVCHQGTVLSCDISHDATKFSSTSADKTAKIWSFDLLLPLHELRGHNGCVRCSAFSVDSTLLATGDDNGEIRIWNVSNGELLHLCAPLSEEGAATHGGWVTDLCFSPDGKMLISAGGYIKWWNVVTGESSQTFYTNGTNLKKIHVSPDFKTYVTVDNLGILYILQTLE
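System: Apoptosome proteins | Medium: Hepes pH 7.5 with detergent and BSA | Also added: Cytochrome c trigger plus (Z-DEVD)2-Rh110 caspase-3 substrate | Incubation: 30 min compound preincubation, 50 min activation, room temperature | Detection: Rhodamine 110 fluorescence at Ex 480/Em 540 nm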
iPSC survival up – enhancers of single-cell hiPSC survival, primary screen, ATPlite luminescence; 100% = ROCK inhibitor wells, 0% = DMSO; survival enhancement, % at 20 µM; 0.044% of 360,000 active; in the data active = survival enhancement above about 18%;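 also: cells exposed to compounds for 16 hours before the ATP read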
MPTP block – mitochondrial permeability transition pore inhibitors, primary screen, biochemical, isolated mouse mitochondria, absorbance; Ca2+ swelling absorbance, 30 min; inhibition, % at 10 µM; 1.4% of 360,000 active;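 active = inhibition of 50% or more, scaled per plate between neutral and stimulator controls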
beta cell repl – inducers of MIN6 beta-cell proliferation, primary screen, ATP luminescence, uHTS | MIN6 cells proliferation, ATPlite luminescence, 48 h; cells starved in 0.2% serum; 100% = growth in 10% serum | proliferation, % at 10 µM | 0.29% of 330,000 active;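 active = compounds whose signal lies at least 3.5 SD above the mean of all wells on their plate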
Granule exo CP1 – inhibitors of lytic granule exocytosis, confirmation, TALL-104 cells, flow cytometry, Cherry Pick01 | shares compounds with Exocytosis inh | LAMP-1 externalization; stimulated with PMA plus thapsigargin | inhibition, % at 10 µM | 11% of 1,500 active | AID 651954, 2012; in the data active = inhibition above about 60%
Large screens that a line does not name were inactive (follow-up assays come after a bar, where shown). An excerpt weighted towards active compounds, which were near 3% of everything screened.

CCOC(=O)C1(CCOc2ccccc2)CCN(Cc2cccc(OC)c2)CC1	Exocytosis inh 86 (no result: UBC13 polyUb, Apaf1 inhib, beta cell repl) | Granule exo CP1 inactive
NC(N)=NCCCC(NC(=O)c1ccccc1)C(=O)Nc1ccc([N+](=O)[O-])cc1 (stereo not drawn)	none
O=C(NC1CC2CCCC(C1)N2Cc1ccccc1)c1ccc([N+](=O)[O-])cc1 (stereo not drawn)	none
C[C@H](CO)N1C[C@H](C)[C@@H](CN(C)S(=O)(=O)c2ccc(F)cc2)Oc2c(NC(=O)c3ccncc3)cccc2C1=O	Exocytosis inh 92 (no result: UBC13 polyUb, Apaf1 inhib, beta cell repl) | Granule exo CP1 inactive
CCCOc1ccc(-c2nc(N3CCN(CC)CC3)c3ccccc3n2)cc1	Exocytosis inh 82 | Granule exo CP1 inactive
NNC(=O)c1[nH]c(-c2ccccc2)cc1-c1ccccc1	none
C[C@@]12C(=O)N(Cc3ccc(F)cc3)CC(=O)N1[C@H]1c3cc(Cl)ccc3OC[C@@H]1[C@@H]2c1ccccc1	none
CC(=O)Nc1cc(-c2ccccc2F)cn2c(-c3ccccc3)cnc12	Exocytosis inh 79 (no result: UBC13 polyUb, Apaf1 inhib, beta cell repl) | Granule exo CP1 94
Cc1ccc(N2CCN(S(=O)(=O)c3ccc4oc(=O)ccc4c3)CC2)c(C)c1	Exocytosis inh 86 | Granule exo CP1 inactive
O=C1c2ccccc2CC1Sc1nnc(-c2ccncc2)o1 (stereo not drawn)	none
Cc1nc(-[n+]2nc(-c3ccncc3)nn2-c2ccccc2)sc1C	none (no result: UBC13 polyUb, Apaf1 inhib, beta cell repl)
O=C(CSc1nc2c(sc3ccccc32)c(=O)n1CCCN1CCCC1)NCc1ccccc1	Exocytosis inh 67 | Granule exo CP1 inactive
c1ccc(Oc2nc(-c3cccnc3)nc3ccccc23)cc1	Exocytosis inh 83 | Granule exo CP1 inactive
O=C(CCN1CCCCC1)c1ccc2c(c1)OCO2	Exocytosis inh 80 | Granule exo CP1 inactive
COc1ccc(Cn2c(SCc3ccccc3C)nc3cc(OC)c(OC)cc3c2=N)cc1	Exocytosis inh 96, Apaf1 inhib 70 | Granule exo CP1 inactive
CCOC(=O)C1Nc2c(cc(C(F)(F)F)cc2[N+](=O)[O-])C2c3ccccc3CC12 (stereo not drawn)	Exocytosis inh 76 | Granule exo CP1 inactive
COc1ccc(CC(=O)Nc2cccc(C(C)=O)c2)cc1S(=O)(=O)N1CCOCC1	Exocytosis inh 100 | Granule exo CP1 inactive
CCO[C@H]1OC(C(=O)NC2CC2)=C[C@@H](c2c[nH]c3ccccc23)[C@@H]1CCCO	Exocytosis inh 56 | Granule exo CP1 inactive
COc1ccc(CC(=O)Nc2nc(-c3ccccc3)c(C(C)=O)s2)cc1OC	Exocytosis inh 78 | Granule exo CP1 inactive
Cc1cccc(C=NOCCc2ccccc2)n1	none (no result: UBC13 polyUb, Apaf1 inhib, beta cell repl)
COC(=O)c1ccc(/C=C/C(=O)OCC(=O)NCc2cccs2)cc1	none
COc1ccc(CCNC(=O)CCCCCN2C(=O)[C@@H]3Cc4ccccc4CN3C2=O)cc1OC	none
O=C(NCCCN1CCOCC1)/C(=C/c1ccc(-c2cccc([N+](=O)[O-])c2)o1)NC(=O)c1ccccc1	none (no result: UBC13 polyUb, Apaf1 inhib, beta cell repl)
Oc1cc(Nc2cccnc2)cc2cccnc12	none
CN(C)C(=O)c1c(NC(=O)c2ccccc2)sc2c1CCC2	none
Cc1cccc(NC(=S)/N=C(\N)Nc2nc(C)c3ccccc3n2)c1	none
Nc1ccc(Oc2ccc([N+](=O)[O-])cc2[N+](=O)[O-])cc1	none
O=C1NC[C@@H](Cc2cccc3ccccc23)N(CC2(c3ccccc3)CC2)C1=O	none
COc1ccc(Cl)cc1N(C(=O)c1ccco1)C(C(=O)NC1CCCC1)c1ccncc1 (stereo not drawn)	none
CC(=O)Nc1sc(C)c(C)c1C(=O)OCC(=O)N(CC(C)C)c1c(N)n(Cc2ccccc2)c(=O)[nH]c1=O	none
COc1ccc(N2CCN(CCC(O)c3ccc4ccccc4c3)CC2)cc1 (stereo not drawn)	none
CC(C)(C)OC(=O)CNC(=O)c1[nH]cnc1C(=O)Nc1ccc(CNC(=O)OC(C)(C)C)cc1	none
O=c1[nH]c2ccc(Br)cc2c(=O)o1	none (no result: UBC13 polyUb, Apaf1 inhib, beta cell repl)
CCN(CC)S(=O)(=O)c1ccc(Oc2ccccc2OC)cc1	Exocytosis inh 69 | Granule exo CP1 inactive
COc1cc2c(cc1OC)C(C)N(CCc1ccc(Cl)cc1)CC2 (stereo not drawn)	Exocytosis inh 62 | Granule exo CP1 inactive
c1ccc2[nH]c(Cn3nnc4ccccc43)nc2c1	Exocytosis inh 59 | Granule exo CP1 inactive
CCOC(=O)c1c(-c2ccc(OC)cc2)oc2ccc(O)cc12	Exocytosis inh 63 | Granule exo CP1 inactive
CC(C)Sc1nnc(SCC(=O)NCCCN2CCCC2=O)s1	none
CN1CCN(C(=O)OCCOCCOC(=O)N2CCN(C)CC2)CC1	Exocytosis inh 60 (no result: UBC13 polyUb, Apaf1 inhib, beta cell repl) | Granule exo CP1 inactive
O=C(CC(Sc1ccc(Br)cc1)C(=O)O)c1ccc(F)cc1 (stereo not drawn)	Exocytosis inh 69 | Granule exo CP1 inactive
CC(C)N(Cc1ccccc1)S(=O)(=O)c1ccc(F)cc1	Exocytosis inh 64 | Granule exo CP1 inactive
CCOc1ccccc1CN1CCN(CCCc2ccccc2)CC1CCO (stereo not drawn)	Exocytosis inh 63 | Granule exo CP1 inactive
CCCCNS(=O)(=O)CCNCCc1ccccc1	none (no result: UBC13 polyUb, beta cell repl)
COc1ccc(CCN2C(=O)c3ccccc3NC2c2cc(Cl)c(O)c(OC)c2)cc1 (stereo not drawn)	Exocytosis inh 77 | Granule exo CP1 inactive
CNCc1ccccc1Sc1ccc(O)c(O)c1	Exocytosis inh 82 (no result: UBC13 polyUb, Apaf1 inhib, beta cell repl) | Granule exo CP1 inactive
CN(C)C(=O)c1ccc(NC(=O)COC(=O)C2(c3ccccc3)CCCC2)cc1	Exocytosis inh 76 | Granule exo CP1 inactive
COc1ccccc1C=C1SC(=S)NC1=O	none (no result: UBC13 polyUb, Apaf1 inhib, beta cell repl)
O=[N+]([O-])c1cccc(-c2cc(-c3cc(Br)ccc3O)[nH]n2)c1	Exocytosis inh 100 | Granule exo CP1 99
O=C(Nc1ccccc1-c1nnc(SCc2ccccc2)o1)c1ccccc1	Exocytosis inh 67 | Granule exo CP1 inactive
CCCc1nc2ccc(N)cc2c(=O)n1Cc1ccccc1Cl	none
O=[N+]([O-])c1ccc(S(=O)(=O)N2CCC3(CC2)OCCN3S(=O)(=O)c2cccs2)cc1	none
O=C(Nc1cccnc1)C1Cc2c(-c3cccc(F)c3)ccnc2O1 (stereo not drawn)	none (no result: UBC13 polyUb, Apaf1 inhib, beta cell repl)
Cc1coc2c1c(C)cc1oc(=O)c(Cc3ccccc3)c(C)c12	Exocytosis inh 63 | Granule exo CP1 inactive
